Screening results: PubChem, The Scripps Research Institute Molecular Screening Center
Shown are actives, neighbours in structure and some others; about 1.9% of the full set was active somewhere.
M4 ag = human M4 muscarinic receptor agonists, primary screen, CHO-K1 cells, Fluo-8 calcium fluorescence; Muscarinic acetylcholine receptor M4 (Homo sapiens), P08173; CHO-K1 hM4/Gqi5; vehicle 0%, full acetylcholine response 100%; activation, % at 3 µM; 0.14% of 360,000 active;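 active = activation above the run mean over all test wells plus 3 SD, cut at about 32% in these data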;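 also: peak over basal fluorescence ratio per well then scaled between controls; 0% = DMSO wells and 100% = acetylcholine at EC100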
Target sequence (P08173 whole entry, looked up): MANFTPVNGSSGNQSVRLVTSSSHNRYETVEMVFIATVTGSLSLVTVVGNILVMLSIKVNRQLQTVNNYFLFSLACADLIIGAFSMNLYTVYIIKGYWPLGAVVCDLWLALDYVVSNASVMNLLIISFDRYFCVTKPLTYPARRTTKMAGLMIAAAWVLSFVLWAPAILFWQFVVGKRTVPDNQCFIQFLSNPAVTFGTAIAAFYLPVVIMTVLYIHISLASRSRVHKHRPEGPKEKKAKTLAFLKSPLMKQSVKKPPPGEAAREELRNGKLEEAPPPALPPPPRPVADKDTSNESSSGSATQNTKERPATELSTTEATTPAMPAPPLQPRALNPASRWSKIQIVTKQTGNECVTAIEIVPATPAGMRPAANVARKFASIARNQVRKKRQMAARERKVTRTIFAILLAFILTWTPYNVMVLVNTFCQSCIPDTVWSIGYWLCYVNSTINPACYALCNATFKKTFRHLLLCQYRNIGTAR
CHRM5 agonist = human M5 muscarinic receptor agonists, primary screen, CHO-K1 cells, Fluo-8 calcium fluorescence. Muscarinic acetylcholine receptor M5 (Homo sapiens), P08912. CHO-K1 hM5 cells; 0% DMSO wells, 100% maximal acetylcholine response. activation, % at 3 µM. 0.19% of 360,000 active;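 active = activation above the run's mean over test compounds plus 3 SD, cut at about 23% in these data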;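 also: signal is peak over basal fluorescence ratio across the kinetic read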
CHRM4 PAM = human M4 muscarinic receptor positive allosteric modulators, primary screen, CHO-K1 cells, Fluo-8 calcium fluorescence; Muscarinic acetylcholine receptor M4 (Homo sapiens), P08173; CHO-K1 hM4/Gqi5, ACh EC20; 0% = ACh EC20, 100% = maximal ACh; activation, % at 3 µM; 0.4% of 360,000 active;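 active = activation above its plate's cutoff, the mean activation of sample wells plus 3 SD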
CHRM5 PAM = human M5 muscarinic receptor positive allosteric modulators, primary screen, CHO-K1 cells, Fluo-8 calcium fluorescence; Muscarinic acetylcholine receptor M5 (Homo sapiens), P08912; CHO-K1 hM5, ACh EC20 PAM; 0% = ACh EC20, 100% = ACh EC100; activation, % at 3 µM; 0.3% of 360,000 active;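 active = activation above the run cutoff, the mean activation of all test compounds plus 3 SD, cut at about 18% in these data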
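Test system: CHO-K1 hM5 cells / Doses: single-point, 3 µM nominal / Times: Post-acetylcholine fluorescence recording 140 s / Technique: Fluo-8 calcium fluorescence / Measure: Max/basal fluorescence ratio as % of EC20–EC100 ACh window / Benchmarks: low control EC20 acetylcholine (0%), high control EC100 acetylcholine (100%) / Replicates: one well per compound, no replicates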
CHRM5 antagonist = human M5 muscarinic receptor antagonists, primary screen, CHO cells, Fluo-8 calcium fluorescence. 0.59% of 360,000 active. CHO-hM5 cells, ACh EC80. Muscarinic acetylcholine receptor M5 (Homo sapiens), P08912. inhibition, % at 3 µM;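 active = inhibition above a per-plate cutoff, the mean of that plate's test compounds plus 3 SD, cut at about 27% in these data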;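 also: 0% = acetylcholine EC80 with DMSO and 100% = DMSO without agonist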
CHRM4 antagonist = human M4 muscarinic receptor antagonists, primary screen, CHO cells, Fluo-8 calcium fluorescence | CHO-hM4 cells, ACh EC80 | AID 624125, 2012 | inhibition, % at 3 µM | 0.73% of 360,000 active | Muscarinic acetylcholine receptor M4 (Homo sapiens), P08173;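 active = inhibition above its plate's cutoff, the mean inhibition of sample wells plus 3 SD, cut at about 27% in these data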;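 also: 0% = acetylcholine EC80 with DMSO and 100% = DMSO without agonist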
* = called active by the depositor.

SMILES | M4 ag | CHRM5 agonist | CHRM4 PAM | CHRM5 PAM | CHRM5 antagonist | CHRM4 antagonist
Cc1ccc(S(=O)(=O)N2CCC(=O)N(CCOC(=O)Nc3cccc(Cl)c3)CC2)cc1 | 10 | 12 | 9 | 30* | -86 | 0
N#C/C(=C/c1ccc(-c2ccc(S(N)(=O)=O)cc2)o1)c1nc2ccccc2s1 | 19 | 32* | -8 | -18 | 48* | 26*
CCCCCCCCOc1ccc(C(=O)O)cc1 | 2 | 1 | 22* | 6 | 4 | 2
N#CCCN(Cc1ccccc1)C(=S)Nc1ccccc1 | 2 | -4 | 21* | 8 | 1 | -10
N#CNC(=Nc1cccc(C(F)(F)F)c1)SCc1ccc(C(=O)O)cc1 | 0 | -3 | -9 | 1 | -1 | 38*
Cc1cc(C)c(Nc2ncnc(N)n2)c(C)c1 | -2 | -3 | -74 | 4 | 5 | 100*
Cc1ccc(C(=O)Nc2nnc(-c3ccco3)o2)cc1 | 2 | 2 | 17 | 22* | 14 | 2
C(=Cc1c[nH]c2ccccc12)c1nccc2ccccc12 | 4 | 10 | 2 | -4 | 22 | -6
O=C(NCc1ccncc1)C(=O)N/N=C/c1ccc(OCc2ccccc2)cc1 | 1 | -3 | 2 | 6 | -7 | -10
CC(C)Cc1ccc(C(C)C(=O)Nc2ccc(O)cc2)cc1 (stereo not drawn) | 79* | 44* | -20 | -6 | 27* | 34*
O=C(CCCn1c(=O)[nH]c2ccsc2c1=O)N1CCCCC1 | 0 | -6 | 9 | 26* | 2 | -3
Cc1csc2c(N3CCN(C(=O)Nc4ccccc4)CC3)ncnc12 | 15 | 8 | -20 | -13 | 6 | 6
Cc1ccc(NC(=O)CCNC(=O)c2ccco2)cc1 | 1 | -1 | 19 | 13 | 1 | 3
O=C(NCc1ccncc1)c1cccc(Cn2cc(Br)cn2)c1 | 1 | -11 | -22 | -13 | -2 | 82*
CC(c1nccs1)N(C)C(=O)c1ccc(OC2CCN(CCc3ccccc3)CC2)cc1 (stereo not drawn) | 2 | -9 | -16 | -14 | 36* | 31*
COc1ccc(C(=O)N/C(=C\c2cccs2)c2nc3ccccc3[nH]2)cc1OC | 9 | 1 | -2 | -5 | -4 | -24
COc1ccc(C(O)(CC(C)C)C(CN2CCOCC2)c2ccccc2)cc1 (stereo not drawn) | -2 | -6 | 0 | -1 | 5 | -2
CCCCn1c(=NC(=O)c2ccco2)c(C(=O)OCC)cc2c(=O)n3ccccc3nc21 | 2 | -8 | -4 | -10 | -4 | -5
Cc1cc(=O)n2nc(N3CCCC(C(=O)NCc4ccccc4)C3)sc2n1 (stereo not drawn) | 1 | -2 | 3 | 1 | 3 | 2
Cc1c2cnn(CC(=O)NCCCN3CCCCC3)c(=O)c2c(C)n1Cc1ccccc1 | 0 | -3 | -6 | -1 | 3 | 9
O=C(Cc1nnc(NC(=O)c2ccccc2)s1)N/N=C/c1ccco1 | 0 | 4 | 0 | -1 | 1 | 11
CCCC(=O)Nc1nnc(SCC(=O)N2C(C)CCCC2C)s1 (stereo not drawn) | 1 | 1 | 1 | 3 | 6 | -4
O=C(Cn1nnc(-c2ccccc2NC(=O)c2cccs2)n1)Nc1ccccc1 | 2 | -1 | 5 | 21* | 0 | -11
